≈ marks a conversion by molar mass, not a printed value.
Legend:
[1] = test system: Mycolicibacterium smegmatis; experiment: Antibacterial activity against Mycobacterium smegmatis MC2 155 after 24 hrs by broth dilution method; assay type: functional; conditions: str. MC2 155, 24 h
How it was run: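 CLSI broth microdilution MIC. Medium: Middlebrook 7H9 broth. Serial 2-fold dilutions give final concentrations of 128 to 0.125 μg/mL. Final inoculum is 1 × 10^5 cfu/mL. Incubation is 24 h at 37 °C. MIC is the lowest concentration with no visible growth. Levofloxacin serves as positive control.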

[2] = test system: Enterococcus faecalis; experiment: Antibacterial activity against Enterococcus faecalis ATCC 29212 after 24 hrs by broth dilution method; assay type: functional; conditions: ATCC 29212, 24 h
How it was run: (§1)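 CLSI broth microdilution in Mueller-Hinton broth, with levofloxacin as positive control. Final inoculum was 1 × 10^5 cfu/mL. Compounds were tested at final concentrations from 128 to 0.125 μg/mL in 2-fold serial dilutions. Plates were incubated for 24 h at 37 °C. MIC was read as the lowest concentration giving no visible growth.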

[3] = test system: Candida albicans; experiment: Antifungal activity against Candida albicans ATCC 10231 after 24 hrs by broth dilution method; assay type: functional; conditions: ATCC 10231, 24 h; how it was run: as §1
[4] = test system: HepG2; experiment: Cytotoxicity against human […] cells after 96 hrs by MTT assay; assay type: functional, cell-based; conditions: HepG2, 96 h
[5] = test system: Morganella morganii; experiment: Antibacterial activity against multidrug-resistant Morganella morganii 07-09 after 24 hrs by broth dilution method; assay type: functional; conditions: 07-09, 24 h
How it was run: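 Mueller-Hinton broth microdilution following CLSI. Strains came from ATCC or clinical isolates. Final compound range 128 to 0.125 μg/mL by 2-fold dilution, inoculum 1 × 10^5 cfu/mL final. Incubated 24 h at 37 °C. MIC read as the lowest concentration showing no visible growth. Levofloxacin is the positive control.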

[6] = test system: Bacillus subtilis; experiment: Antibacterial activity against Bacillus subtilis ATCC 6633 after 24 hrs by broth dilution method; assay type: functional; conditions: ATCC 6633, 24 h; how it was run: as §1
[7] = test system: Mycobacterium tuberculosis; experiment: Antibacterial activity against Mycobacterium tuberculosis H37Rv after 14 days by broth dilution method; assay type: functional; conditions: 336 h
How it was run: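 Broth microdilution per CLSI in Middlebrook 7H9 broth. Compounds run at final 128 to 0.125 μg/mL (2-fold series) against an inoculum of 1 × 10^5 cfu/mL final. Plates incubated 14 days at 37 °C. Endpoint is the lowest concentration without visible growth. Levofloxacin is the positive control.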

[8] = test system: Pseudomonas aeruginosa; experiment: Antibacterial activity against Pseudomonas aeruginosa ATCC 27853 after 24 hrs by broth dilution method; assay type: functional; conditions: ATCC 27853, 24 h; how it was run: as §1
[9] = test system: Staphylococcus aureus; experiment: Antibacterial activity against Staphylococcus aureus ATCC 25923 after 24 hrs by broth dilution method; assay type: functional; conditions: ATCC 25923, 24 h; how it was run: as §1
[10] = test system: A549; experiment: Cytotoxicity against human A549 cells after 96 hrs by MTT assay; assay type: functional, cell-based; conditions: A549, 96 h
[11] = test system: HeLa; experiment: Cytotoxicity against human HeLa cells after 96 hrs by MTT assay; assay type: functional, cell-based
[12] = test system: Escherichia coli; experiment: Antibacterial activity against Escherichia coli ATCC 25922 after 24 hrs by broth dilution method; assay type: functional; conditions: ATCC 25922, 24 h; how it was run: as §1

| Structure (SMILES) | MIC [1] [µg/mL] | MIC [2] [µg/mL] | MIC [3] [µg/mL] | IC50 [4] [µM] | MIC [5] [µg/mL] | MIC [6] [µg/mL] | MIC [7] [µg/mL] | MIC [8] [µg/mL] | MIC [9] [µg/mL] | IC50 [10] [µM] | IC50 [11] [µM] | MIC [12] [µg/mL] |
| --- | --- | --- | --- | --- | --- | --- | --- | --- | --- | --- | --- | --- |
| CC(=O)N[C@@H](CCCN)CC(=O)N[C@@H]1[C@H](O)[C@@H](O)[C@@H](COC(N)=O)O[C@@H]1/N=C1\N[C@@H]2[C@H](O)CNC(=O)[C@H]2N1 | > 128 | > 128 | > 128 | > 10 | > 128 | > 128 | > 128 | > 128 | > 128 | > 10 | > 10 | > 128 |
| CC(=O)N[C@@H](CCCN)CC(=O)N[C@@H]1[C@H](O)[C@@H](O)[C@@H](COC(N)=O)O[C@H]1/N=C1\N[C@@H]2[C@H](O)CNC(=O)[C@@H]2N1 | > 128 | > 128 | > 128 | > 10 | > 128 | > 128 | > 128 | > 128 | > 128 | > 10 | > 10 | > 128 |
| CC(=O)N[C@@H](CCCNC(=O)C[C@@H](N)CCCN)CC(=O)N[C@@H]1[C@H](O)[C@@H](OC(N)=O)[C@@H](CO)O[C@H]1/N=C1\N[C@@H]2[C@H](O)CNC(=O)[C@H]2N1 | > 128 | > 128 | > 128 | > 10 | > 128 | > 128 | > 128 | > 128 | > 128 | > 10 | > 10 | > 128 |
| C[C@H]1COc2c(N3CCN(C)CC3)c(F)cc3c(=O)c(C(=O)O)cn1c23.C[C@H]1COc2c(N3CCN(C)CC3)c(F)cc3c(=O)c(C(=O)O)cn1c23.O [LEVOFLOXACIN] | 1 | 0.5 | > 128 | – | 16 | 0.12 | 0.5 | 0.25 | 0.12 | – | – | – |
| NCCC[C@H](N)CC(=O)NCCC[C@H](N)CC(=O)N[C@@H]1[C@H](O)[C@@H](O)[C@@H](COC(N)=O)O[C@H]1/N=C1\N[C@@H]2[C@H](O)CNC(=O)[C@H]2N1 | 64 (≈ 101 µM) | > 128 | 32 (≈ 50.7 µM) | > 10 | > 128 | 16 (≈ 25.4 µM) | > 128 | > 128 | > 128 | > 10 | > 10 | > 128 |
| CC(=O)N[C@@H](CCCN)CC(=O)N[C@@H]1[C@H](O)[C@@H](O)[C@@H](COC(N)=O)O[C@H]1/N=C1\N[C@@H]2[C@H](O)CNC(=O)[C@H]2N1 | > 128 | > 128 | > 128 | > 10 | > 128 | > 128 | > 128 | > 128 | > 128 | > 10 | > 10 | > 128 |
| NCCC[C@H](N)CC(=O)NCCC[C@H](N)CC(=O)N[C@@H]1[C@H](O)[C@@H](OC(N)=O)[C@@H](CO)O[C@H]1NC1=N[C@@H]2C(=O)NC[C@@H](O)[C@H]2N1 [STREPTOTHRICIN E] | 4 (≈ 6.34 µM) | 64 (≈ 101 µM) | 1 (≈ 1.59 µM) | > 10 | 4 (≈ 6.34 µM) | 1 (≈ 1.59 µM) | 16 (≈ 25.4 µM) | 64 (≈ 101 µM) | 4 (≈ 6.34 µM) | > 10 | > 10 | 16 (≈ 25.4 µM) |
| CC(=O)N[C@@H](CCCNC(=O)C[C@@H](N)CCCNC(=O)C[C@@H](N)CCCN)CC(=O)N[C@@H]1[C@H](O)[C@@H](OC(N)=O)[C@@H](CO)O[C@H]1NC1=N[C@@H]2C(=O)NC[C@@H](O)[C@H]2N1 | > 128 | > 128 | > 128 | > 10 | > 128 | > 128 | > 128 | > 128 | > 128 | > 10 | > 10 | > 128 |
| CC(=O)N[C@@H](CCCN)CC(=O)N[C@@H]1[C@H](O)[C@@H](O)[C@@H](COC(N)=O)O[C@H]1/N=C1\N[C@H]([C@H](O)CN)[C@@H](C(=O)O)N1 | > 128 | > 128 | > 128 | > 10 | > 128 | > 128 | > 128 | > 128 | > 128 | > 10 | > 10 | > 128 |

— ChEMBL document CHEMBL1799937, “Streptothricin derivatives from Streptomyces sp. I08A 1776” (J Nat Prod, 2011)
